Screens (PubChem BioAssay)
ABCB6 inh 2 = human ABCB6 transporter inhibition. fluorescence ratio to DMSO, % at 10 µM. Q9NP58. K562-ABCB6 porphyrin accumulation, flow cytometry, 1 h; hits give low values. actives 0.19% (n = 360,000);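 active = fluorescence ratio to DMSO below 75%, the collection mean minus 3 SD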;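 also: signal is porphyrin accumulated inside mitochondria; 100% equals median channel fluorescence of DMSO control wells; lower ratio means ABCB6 inhibition with less porphyrin fluorescence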
TNAP inh noacc = blocks human TNAP activity with no phosphate acceptor present; AID 1012; P05186; inhibition, % at 20 µM; actives 0.26% (n = 200,000); purified TNAP, CDP-star luminescence, 30 min;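 active = tissue-nonspecific alkaline phosphatase inhibition above about 50% at 20 µM in the single-dose screen, limit read from the data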;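 also: 0% = DMSO negative control and 100% = EDTA positive control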
Target sequence (P05186 whole entry, looked up): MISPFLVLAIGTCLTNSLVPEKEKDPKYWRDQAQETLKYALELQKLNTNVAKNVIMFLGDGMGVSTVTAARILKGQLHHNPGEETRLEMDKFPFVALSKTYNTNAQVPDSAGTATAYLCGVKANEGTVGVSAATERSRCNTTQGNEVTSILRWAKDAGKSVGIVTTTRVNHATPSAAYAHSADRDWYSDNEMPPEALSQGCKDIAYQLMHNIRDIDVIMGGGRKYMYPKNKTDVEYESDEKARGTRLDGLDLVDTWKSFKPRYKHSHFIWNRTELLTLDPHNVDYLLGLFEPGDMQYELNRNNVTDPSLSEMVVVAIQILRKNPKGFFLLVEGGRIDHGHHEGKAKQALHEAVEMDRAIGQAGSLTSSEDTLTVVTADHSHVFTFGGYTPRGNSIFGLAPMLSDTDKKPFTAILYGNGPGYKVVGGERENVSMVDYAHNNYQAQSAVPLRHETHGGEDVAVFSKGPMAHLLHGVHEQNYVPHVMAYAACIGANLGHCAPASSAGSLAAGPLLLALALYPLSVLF
CHT allo act = allosterically activates the human high affinity choline transporter. Q9GZV3. CHT-expressing cells, membrane potential dye, choline EC20; hits give high values; LV-AA mutant CHT in HEK293 cells. B-score at 10 µM. actives 0.49% (n = 310,000);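 active = initial fluorescence not abnormally high and integrated response B-score, plate-corrected, over 3 SD above library mean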
TNAP act hi DEA = increases human TNAP activity under high phosphate acceptor concentration. P05186. purified TNAP, CDP-star luminescence, 1 M DEA, 30 min; hits give high values; 0 = EDTA background, 1 = DMSO-only activity. activation factor at 20 µM. 200,000 tested, under 10 active;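 active = activation factor at least 2 at 20 µM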
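Dosing: 20 µM single point. System: human TNAP. Amount: TNAP 1/800 final. Incubation: 30 min, room temperature. Read-out: TNAP activation factor scaled between EDTA and DMSO control wells. Signal: luminescence from CDP-star hydrolysis. Medium: 1 M DEA, pH 9.8, Mg2+, Zn2+. Control set: EDTA negative control, DMSO positive control.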
TNAP inh hi DEA = TNAP (human) inhibition, high acceptor | P05186 | purified TNAP, CDP-star luminescence, 1 M DEA | inhibition, % at 20 µM | actives 0.03% (n = 200,000) | AID 1135;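 active = over 50% inhibition of tissue-nonspecific alkaline phosphatase at 20 µM in the single-dose screen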;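 also: plate controls were DMSO wells for no effect and EDTA-quenched wells as full inhibition for full effect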
CHT block = human CHT choline transport inhibition; Q9GZV3; CHT-expressing cells, membrane potential dye, choline response; hits give low values; B-score at 10 µM; actives 0.86% (n = 310,000); AID 488975;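 active = B-score over 3 SD under the library average, and starting fluorescence ratio not unusually high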;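 also: choline stimulus applied at its EC90 after an EC20 pre-addition; B-score computed on integrated fluorescence ratio after choline addition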
CHT block conf = confirmation of human choline transporter CHT inhibitors. actives 70% (n = 2,400). CHT-expressing cells, choline membrane potential dye; LV-to-AA substituted CHT, HEK293 cells. shares compounds with CHT block. CHT activity remaining % of control (hits give low values), % at 10 µM;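 active = choline transporter activity left, mean of duplicates at 10 µM, below buffer-only control mean minus 3 SD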;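 also: depolarization triggered by choline at its EC90 following an EC20 pre-addition; 0% = hemicholinium-3 full block and 100% = buffer-only control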
HEK293 MPD ctr = activity in parental HEK293 cells lacking CHT. membrane potential ratio readout (active if shifted either direction beyond buffer ±3SD; no single direction) at 10 µM. actives 4% (n = 2,400). shares compounds with CHT block. membrane potential dye, choline response; active = decrease or increase beyond buffer ±3SD;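 also: parental cells lack the transporter so any hit is non-specific; ratio is peak minus trough fluorescence over baseline after EC90 choline challenge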
Active calls of the source: *. An excerpt weighted towards active compounds, which were near 1.4% of everything screened.

What do the screens show for `COc1ccccc1C(CNC(=O)C(CCSC)NS(=O)(=O)c1ccccc1F)N1CCCC1` (configuration not stated)?
ABCB6 inh 2: 98.0; CHT allo act: inactive; CHT block: inactive

What do the screens show for `COc1cccc(OCCSc2nnc3sc4ccccc4n23)c1`?
ABCB6 inh 2: 103.0; TNAP inh noacc: -3.4; CHT allo act: inactive; TNAP act hi DEA: 1; TNAP inh hi DEA: -0.7; CHT block: -8.7*; CHT block conf: inactive; HEK293 MPD ctr: inactive

What do the screens show for `Nc1ncc(Br)cc1S(=O)(=O)Nc1cc(C(F)(F)F)cc(C(F)(F)F)c1`?
ABCB6 inh 2: 99.0; CHT allo act: inactive; CHT block: -11.5*; CHT block conf: 28.6%*; HEK293 MPD ctr: inactive

What do the screens show for `CCn1c(SCC(=O)N2CCCc3ccccc32)nc2ccccc2c1=O`?
ABCB6 inh 2: 96.0; TNAP inh noacc: -17.4; CHT allo act: inactive; TNAP act hi DEA: 1.1; TNAP inh hi DEA: -8.5; CHT block: -6.15*; CHT block conf: inactive; HEK293 MPD ctr: inactive

How did Fc1cccc(Cc2noc(CN3CCC(c4ccncc4)CC3)n2)c1 do in these assays?
ABCB6 inh 2: 87.0; TNAP inh noacc: 0.0; CHT allo act: inactive; TNAP act hi DEA: 1; TNAP inh hi DEA: -4.6; CHT block: -5.6*; CHT block conf: 29.7%*; HEK293 MPD ctr: inactive

What do the screens show for `O=C(O)c1ccccc1-c1ccccc1C(=O)Nc1ccc(-c2nc3cc(Cl)ccc3o2)cc1`?
ABCB6 inh 2: 96.0; CHT allo act: inactive; CHT block: -7.49*; CHT block conf: 55.3%*; HEK293 MPD ctr: inactive

Results for CC#CCN(CC#CC)S(=O)(=O)c1ccc(-n2cnnn2)c(OC)c1 ?
ABCB6 inh 2: 91.0; TNAP inh noacc: -8.4; CHT allo act: inactive; TNAP act hi DEA: 1.1; TNAP inh hi DEA: -5.8; CHT block: -6.77*; CHT block conf: 59.2%*; HEK293 MPD ctr: inactive

Results for CCOC(=O)/C(C#N)=C/c1c(N2CCN(c3ccccc3)CC2)nc2ccccn2c1=O ?
ABCB6 inh 2: 96.0; CHT allo act: inactive; CHT block: inactive

Results for CC1Cc2ccccc2N1C(=O)CCS(=O)(=O)c1ccc2c(c1)NC(=O)CS2 (configuration not stated) ?
ABCB6 inh 2: 177.0; CHT allo act: inactive; CHT block: -4.99*; CHT block conf: inactive; HEK293 MPD ctr: inactive

What do the screens show for `CCOc1ncccc1C(=O)Nc1ccc(F)c(Cl)c1`?
ABCB6 inh 2: 97.0; TNAP inh noacc: -8.6; CHT allo act: inactive; TNAP act hi DEA: 1; TNAP inh hi DEA: -3.4; CHT block: inactive

Results for CC(C)c1ccc(-c2nc3ccccc3s2)cc1 ?
ABCB6 inh 2: 98.0; CHT allo act: inactive; CHT block: -8.43*; CHT block conf: inactive; HEK293 MPD ctr: inactive

What do the screens show for `NC(=O)CC(NC(=O)c1ccc(Br)cc1)c1ccc(N2CCCCCC2)c([N+](=O)[O-])c1` (configuration not stated)?
ABCB6 inh 2: 106.0; CHT allo act: inactive; CHT block: -7.74*; CHT block conf: 58.6%*; HEK293 MPD ctr: inactive

How did CCCc1nn(-c2cc(Cl)ccc2OC)c2c1C(=O)CC(C)(C)C2 do in these assays?
ABCB6 inh 2: 97.0; TNAP inh noacc: -4.4; CHT allo act: inactive; TNAP act hi DEA: 1; TNAP inh hi DEA: -3.4; CHT block: inactive

How did Cc1ccc(-c2cc(C(=O)N/N=C/c3c(C)nn(C)c3C)c3ccccc3n2)c(C)c1 do in these assays?
ABCB6 inh 2: 95.0; TNAP inh noacc: -11.1; CHT allo act: inactive; TNAP act hi DEA: 1.1; TNAP inh hi DEA: -10.2; CHT block: inactive

How did Oc1ccc(Nc2nc(-c3ccc4ccccc4c3)cs2)cc1 do in these assays?
ABCB6 inh 2: 94.0; TNAP inh noacc: -13.8; CHT allo act: inactive; TNAP act hi DEA: 1; TNAP inh hi DEA: -2.2; CHT block: inactive

Results for CCCn1c(SCc2cc(=O)oc3ccc4ccccc4c23)n[nH]c1=O ?
ABCB6 inh 2: 96.0; TNAP inh noacc: 7.6; CHT allo act: inactive; TNAP act hi DEA: 1.1; TNAP inh hi DEA: -5.9; CHT block: -5.38*; CHT block conf: inactive; HEK293 MPD ctr: inactive

What do the screens show for `O=C(c1ccc2c(c1)OCO2)C1CCCN(Cc2ccccc2OC(F)F)C1` (configuration not stated)?
ABCB6 inh 2: 95.0; CHT allo act: inactive; CHT block: inactive

What do the screens show for `CN(C)c1ccc(C(=O)c2ccc(O)cc2O)cc1`?
ABCB6 inh 2: 98.0; TNAP inh noacc: -4.7; CHT allo act: inactive; TNAP act hi DEA: 1; TNAP inh hi DEA: 1.9; CHT block: -5.99*; CHT block conf: 60.7%*; HEK293 MPD ctr: inactive

How did CCOC(=O)C(CC(=O)c1ccccc1)CC(=O)c1ccccc1 do in these assays?
ABCB6 inh 2: 95.0; CHT allo act: inactive; CHT block: inactive

How did CC1(C(=O)NS(=O)(=O)c2ccc(Cl)cc2)CCN1C(=O)C1(c2ccccc2)CCCC1 (configuration not stated) do in these assays?
ABCB6 inh 2: 101.0

What do the screens show for `Cc1cc(C)cc(-n2cc[nH]c2=S)c1`?
ABCB6 inh 2: 99.0; TNAP inh noacc: -117.1; CHT allo act: inactive; TNAP act hi DEA: 1; TNAP inh hi DEA: 0.8; CHT block: inactive

Results for Cc1cccc(NC(=O)COc2cccc3c2CCN(C)C3=O)c1C ?
ABCB6 inh 2: 95.0; TNAP inh noacc: -11.2; CHT allo act: inactive; TNAP act hi DEA: 1; TNAP inh hi DEA: -4.5; CHT block: inactive
